The values below come from ChEMBL document CHEMBL1122366, “Potential antiatherosclerotic agents. 3. Substituted benzoic and non benzoic acid analogues of cetaben” (1983).

Assay [1] has as its system Rattus norvegicus. Briefly: In vivo triglyceride lowering activity dosed at 0.10 % of the diet. The assay is classed as functional. In short, it runs like this: (§1)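 Normal rats were dosed in the diet. Serum sterol and triglyceride levels were measured and expressed as the mean percent of control values. Significance versus control was reported at p < 0.05, 0.01 and 0.001.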

In assay [2] the test system is Rattus norvegicus. Description: In vivo sterol lowering activity at dose of 0.10 % of the diet. The assay is classed as functional. Put shortly:
as §1

The subject of assay [3] is Rattus norvegicus. Description: In vivo sterol lowering activity when dosed as 0.03 % of the diet. The assay is classed as functional. Put shortly: as §1
The subject of assay [4] is Rattus norvegicus. Description: In vivo triglyceride lowering activity when dosed as 0.01 % of the diet. It counts as functional. In short, it runs like this: as §1
Assay [5] concerns Rattus norvegicus. Description: In vivo sterol lowering activity when dosed as 0.01 % of the diet. It counts as functional. Put shortly: as §1
The subject of assay [6] is Rattus norvegicus. Briefly: In vivo triglyceride lowering activity when dosed at 0.05 % of the diet.
For assay [7], the system named is Rattus norvegicus. Briefly: In vivo triglyceride lowering activity when dosed at 0.03 % of the diet. It counts as functional. Put shortly: as §1
The target of assay [8] is T1, Sterol O-acyltransferase 1 (Rattus norvegicus) (UniProt O70536).
T1 sequence (whole entry): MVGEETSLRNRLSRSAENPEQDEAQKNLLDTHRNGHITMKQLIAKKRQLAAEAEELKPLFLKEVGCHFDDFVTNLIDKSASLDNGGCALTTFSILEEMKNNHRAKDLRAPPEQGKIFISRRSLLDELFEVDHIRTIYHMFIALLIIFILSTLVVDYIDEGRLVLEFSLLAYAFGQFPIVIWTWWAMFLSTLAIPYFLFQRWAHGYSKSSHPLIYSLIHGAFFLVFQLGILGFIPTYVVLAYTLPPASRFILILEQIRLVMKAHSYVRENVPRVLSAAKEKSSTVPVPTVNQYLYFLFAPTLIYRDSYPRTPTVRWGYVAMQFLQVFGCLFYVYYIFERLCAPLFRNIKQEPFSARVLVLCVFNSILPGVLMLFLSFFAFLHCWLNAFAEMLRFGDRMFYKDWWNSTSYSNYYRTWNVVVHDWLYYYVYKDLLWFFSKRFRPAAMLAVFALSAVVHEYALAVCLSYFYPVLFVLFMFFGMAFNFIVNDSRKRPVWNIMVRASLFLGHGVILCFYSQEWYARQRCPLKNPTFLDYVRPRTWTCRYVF
Briefly: In vitro inhibition of acyl coenzyme A:cholesterol acyltransferase. Details: concentration or dose not given beside the values. To be noted: concentration not given here. Put shortly: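 Enzyme fatty acyl-CoA:cholesterol acyltransferase (ACAT), assayed in vitro at a single drug concentration of 5.2 μg/mL. The value is the mean percent inhibition of enzyme activity.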

For assay [9], the system named is Rattus norvegicus. Briefly: In vivo triglyceride lowering activity when dosed as 0.025 % of the diet.

A word on the inhibition: it is the percentage by which the read-out fell short of the control.

On to `CCCCCCCCCCCCCCCCNc1ccc(C(=O)O)c(OC)c1`, for which the “serum triglyceride, percent of control” value in assay [1] was 77%. Besides, the “serum sterol level, percent of control” value worked out at 98% in assay [2] and 105% in assay [3]. Moreover, in [4], the “serum triglyceride level, percent of control” value is on record as 75%. Also, in [5], the “serum sterol level, % of control” value stood at 104%. For the same molecule, in assay [6], the Diet is listed as under 66%.

Take `CCCCCCCCCCCCCCCCNc1ccc(C(=O)CCC(=O)O)cc1`: the “serum triglyceride, percent of control” value in assay [1] is reported as under 66%. For the same molecule, the “serum sterol level, percent of control” value in assay [2] is recorded as 109%; in [3], 100%. Besides, in [7], the “serum triglyceride level, percent of control” value was under 72%. The “serum sterol level, % of control” value in [5] is reported as 116%. In [8], this molecule had an inhibition of 16%. In addition, in assay [9], the Diet is reported as under 82%.

As to `CCCCCCCCCCCCCCCCNc1ccc(C(=O)NCCC(=O)O)cc1`, the “serum triglyceride, percent of control” value in [1] is on record as under 55%. Further, the results for the “serum sterol level, percent of control” value in assay [2] and in assay [3] were under 86% and 93%, respectively. Also, the “serum triglyceride level, percent of control” value was 78% in assay [7] and 99% in [4]. In [5], the “serum sterol level, % of control” value is on record as under 90%. In [8], this molecule returned an inhibition of 49%.
